Assay results as given in ChEMBL document CHEMBL5058577, “EUbOPEN Chemogenomics Library 2 (Multiplex)” (2022).

System: Fibroblast
Test: Multiplex assay against human fibroblast
Assay type: toxicity, cell-based
How it was run: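 On a CQ1 microscope at 37°C and 5% CO2, live cells were imaged after compound addition. They had been stained at seeding with Hoechst33342, BioTracker Green Microtubule Cytoskeleton Dye, MitoTracker Red and Annexin V Alexa Fluor 680. CellPathfinder machine-learning gating assigned cells to Hoechst high-intensity objects or normal cells, normal cells to healthy, pyknosed or fragmented nuclei, and pyknosed cells to mitotic or apoptotic. Tubulin, mitochondrial-mass and membrane-permeability phenotypes are per cents of healthy-nucleus cells.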

[1] = 12 h, 1 µM, compound concentration 1 uM, replicate 1
[2] = 12 h, 1 µM, compound concentration 1 uM, replicate 2
[3] = 12 h, 10 µM, compound concentration 10 uM, replicate 1
[4] = 12 h, 10 µM, compound concentration 10 uM, replicate 2
[5] = 24 h, 1 µM, compound concentration 1 uM, replicate 1
[6] = 24 h, 1 µM, compound concentration 1 uM, replicate 2
[7] = 24 h, 10 µM, compound concentration 10 uM, replicate 1
[8] = 24 h, 10 µM, compound concentration 10 uM, replicate 2
[9] = 48 h, 1 µM, compound concentration 1 uM, replicate 1
[10] = 48 h, 1 µM, compound concentration 1 uM, replicate 2
[11] = 48 h, 10 µM, compound concentration 10 uM, replicate 1
[12] = 48 h, 10 µM, compound concentration 10 uM, replicate 2

SMILES: Cc1c(Cc2ccc3ccccc3n2)c2cc(F)ccc2n1CC(=O)O [TIMAPIPRANT]
- Population Apoptotic (%) [1]: 41%
- Population Fragmented Nuclei (%) [1]: 12%
- Population Healthy Nuclei (%) [1]: 67%
- Population Hoechst High Intensity Objects (%) [1]: 5%
- Population Membrane Permeable-Phenotype (%) [1]: 1%
- Population Mitochondria Different-Phenotype (%) [1]: 7%
- Population Mitotic Cells (%) [1]: 58%
- Population Normal (%) [1]: 94%
- Population Pyknosed Nuclei (%) [1]: 19%
- Population Tubulin-Different-Phenotype (%) [1]: 26%
- Total Cell Count [1]: 171
- Population Apoptotic (%) [2]: 33%
- Population Fragmented Nuclei (%) [2]: 28%
- Population Healthy Nuclei (%) [2]: 49%
- Population Membrane Permeable-Phenotype (%) [2]: 9%
- Population Mitochondria Different-Phenotype (%) [2]: 4%
- Population Mitotic Cells (%) [2]: 66%
- Population Pyknosed Nuclei (%) [2]: 22%
- Population Tubulin-Different-Phenotype (%) [2]: 43%
- Total Cell Count [2]: 142
- Population Apoptotic (%) [3]: 66%
- Population Fragmented Nuclei (%) [3]: 13%
- Population Healthy Nuclei (%) [3]: 77%
- Population Hoechst High Intensity Objects (%) [3]: 2%
- Population Membrane Permeable-Phenotype (%) [3]: 0%
- Population Mitochondria Different-Phenotype (%) [3]: 7%
- Population Mitotic Cells (%) [3]: 33%
- Population Normal (%) [3]: 97%
- Population Pyknosed Nuclei (%) [3]: 8%
- Population Tubulin-Different-Phenotype (%) [3]: 35%
- Total Cell Count [3]: 147
- Population Apoptotic (%) [4]: 53%
- Population Fragmented Nuclei (%) [4]: 26%
- Population Healthy Nuclei (%) [4]: 53%
- Population Hoechst High Intensity Objects (%) [4]: 5%
- Population Membrane Permeable-Phenotype (%) [4]: 1%
- Population Mitotic Cells (%) [4]: 46%
- Population Normal (%) [4]: 95%
- Population Pyknosed Nuclei (%) [4]: 19%
- Population Tubulin-Different-Phenotype (%) [4]: 43%
- Total Cell Count [4]: 160
- Population Apoptotic (%) [5]: 33%
- Population Fragmented Nuclei (%) [5]: 9%
- Population Healthy Nuclei (%) [5]: 73%
- Population Hoechst High Intensity Objects (%) [5]: 1%
- Population Membrane Permeable-Phenotype (%) [5]: 3%
- Population Mitochondria Different-Phenotype (%) [5]: 2%
- Population Mitotic Cells (%) [5]: 66%
- Population Normal (%) [5]: 98%
- Population Pyknosed Nuclei (%) [5]: 17%
- Population Tubulin-Different-Phenotype (%) [5]: 26%
- Total Cell Count [5]: 158
- Population Apoptotic (%) [6]: 47%
- Population Fragmented Nuclei (%) [6]: 30%
- Population Healthy Nuclei (%) [6]: 52%
- Population Hoechst High Intensity Objects (%) [6]: 5%
- Population Membrane Permeable-Phenotype (%) [6]: 7%
- Population Mitochondria Different-Phenotype (%) [6]: 4%
- Population Mitotic Cells (%) [6]: 52%
- Population Normal (%) [6]: 94%
- Population Tubulin-Different-Phenotype (%) [6]: 38%
- Total Cell Count [6]: 142
- Population Apoptotic (%) [7]: 66%
- Population Fragmented Nuclei (%) [7]: 14%
- Population Healthy Nuclei (%) [7]: 77%
- Population Hoechst High Intensity Objects (%) [7]: 2%
- Population Membrane Permeable-Phenotype (%) [7]: 0%
- Population Mitochondria Different-Phenotype (%) [7]: 6%
- Population Mitotic Cells (%) [7]: 33%
- Population Normal (%) [7]: 97%
- Population Pyknosed Nuclei (%) [7]: 8%
- Population Tubulin-Different-Phenotype (%) [7]: 30%
- Total Cell Count [7]: 150
- Population Apoptotic (%) [8]: 52%
- Population Fragmented Nuclei (%) [8]: 29%
- Population Healthy Nuclei (%) [8]: 58%
- Population Hoechst High Intensity Objects (%) [8]: 7%
- Population Membrane Permeable-Phenotype (%) [8]: 3%
- Population Mitochondria Different-Phenotype (%) [8]: 10%
- Population Mitotic Cells (%) [8]: 47%
- Population Normal (%) [8]: 92%
- Population Pyknosed Nuclei (%) [8]: 12%
- Population Tubulin-Different-Phenotype (%) [8]: 52%
- Total Cell Count [8]: 164
- Population Apoptotic (%) [9]: 72%
- Population Fragmented Nuclei (%) [9]: 15%
- Population Healthy Nuclei (%) [9]: 72%
- Population Hoechst High Intensity Objects (%) [9]: 7%
- Population Membrane Permeable-Phenotype (%) [9]: 0%
- Population Mitochondria Different-Phenotype (%) [9]: 2%
- Population Mitotic Cells (%) [9]: 27%
- Population Normal (%) [9]: 92%
- Population Pyknosed Nuclei (%) [9]: 12%
- Population Tubulin-Different-Phenotype (%) [9]: 25%
- Total Cell Count [9]: 162
- Population Apoptotic (%) [10]: 61%
- Population Fragmented Nuclei (%) [10]: 36%
- Population Healthy Nuclei (%) [10]: 48%
- Population Hoechst High Intensity Objects (%) [10]: 6%
- Population Membrane Permeable-Phenotype (%) [10]: 2%
- Population Mitochondria Different-Phenotype (%) [10]: 1%
- Population Mitotic Cells (%) [10]: 38%
- Population Normal (%) [10]: 94%
- Population Pyknosed Nuclei (%) [10]: 14%
- Population Tubulin-Different-Phenotype (%) [10]: 34%
- Total Cell Count [10]: 150
- Population Apoptotic (%) [11]: 66%
- Population Fragmented Nuclei (%) [11]: 18%
- Population Healthy Nuclei (%) [11]: 75%
- Population Hoechst High Intensity Objects (%) [11]: 5%
- Population Membrane Permeable-Phenotype (%) [11]: 0%
- Population Mitochondria Different-Phenotype (%) [11]: 3%
- Population Mitotic Cells (%) [11]: 33%
- Population Normal (%) [11]: 94%
- Population Pyknosed Nuclei (%) [11]: 6%
- Population Tubulin-Different-Phenotype (%) [11]: 31%
- Total Cell Count [11]: 152
- Population Apoptotic (%) [12]: 60%
- Population Fragmented Nuclei (%) [12]: 30%
- Population Healthy Nuclei (%) [12]: 59%
- Population Hoechst High Intensity Objects (%) [12]: 2%
- Population Membrane Permeable-Phenotype (%) [12]: 1%
- Population Mitochondria Different-Phenotype (%) [12]: 1%
- Population Mitotic Cells (%) [12]: 40%
- Population Normal (%) [12]: 97%
- Population Pyknosed Nuclei (%) [12]: 9%
- Population Tubulin-Different-Phenotype (%) [12]: 37%
- Total Cell Count [12]: 157
